Source: ChEMBL document CHEMBL3526018, “Metabolites of PPI-2458, a selective, irreversible inhibitor of methionine aminopeptidase-2: structure determination and in vivo activity” (Drug Metab Dispos, 2013)
The source made the active and inactive calls. The calls are words filed in the database; no cut-off is given here.

Assays:
Rattus norvegicus [1] = assay: Inhibition of MetAP2 level in Sprague-Dawley rat liver assessed as free enzyme level at 0.3 mg/kg, iv by ELISA; format: functional, organism-based; set-up: dose 0.3 mg/kg
Summary of the method: (§1)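 Male Sprague-Dawley rats (200-225 g, n=3 per group) were dosed once IV at 0.3 mg/kg or PO at 0.3 or 3.0 mg/kg, in 11% HPCD in water. Blood, liver, lung, thymus and pooled non-mesenteric lymph nodes were taken at ~24 h and lysed or homogenized with NP-40. Free MetAP2 was measured by ELISA and expressed as % of vehicle.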

Liver microsome [2] = assay: Metabolic stability in dog liver microsomes assessed as retention time of ((3R,4S,5S,6R)-4-((2R,3R)-3-(((R)-3,3-dimethyloxiran-2-yl)methyl)-2-methyloxiran-2-yl)-5-methoxy-1-oxaspiro[2.5]octan-6-yl ((R)-1-amino-3-methyl-1-oxobutan-2-yl)carbamate) at 5 mM by LC/MS analysis; format: ADME, Canis lupus familiaris; conditions: 5000 µM
CYP3A5 (Homo sapiens) [3] = assay: Activity of human recombinant CYP3A5 assessed as ((3R,4S,5S,6R)-4-((2R,3R)-3-(((R)-3,3-dimethyloxiran-2-yl)methyl)-2-methyloxiran-2-yl)-5-methoxy-1-oxaspiro[2.5]octan-6-yl ((R)-1-amino-3-methyl-1-oxobutan-2-yl)carbamate) formation per pmol of enzyme
Liver microsome [4] = assay: Metabolic stability in rat liver microsomes assessed as retention time of ((3R,4S,5S,6R)-4-((2R,3R)-3-(((S)-3,3-dimethyloxiran-2-yl)methyl)-2-methyloxiran-2-yl)-5-methoxy-1-oxaspiro[2.5]octan-6-yl ((R)-1-amino-3-methyl-1-oxobutan-2-yl)carbamate) at 5 mM by LC/MS analysis; format: ADME; conditions: 5000 µM
Summary of the method: (§2)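 Liver microsomes (pooled male/female) in 100 mM KPO4 pH 7.4 with PPI-2458 (5 mM stock), pre-incubated 5 min at 37°C, then 10 mM NADPH added; 20 min at 37°C with shaking. Time-zero and no-NADPH controls. Quenched with CH3CN; supernatant dried and redissolved in water. Analysed by LC-MS, ESI+ full scan 300–800 amu, C18 column, 10→50% B gradient.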

Rattus norvegicus [5] = assay: Inhibition of MetAP2 level in Sprague-Dawley rat thymus assessed as free enzyme level at 0.3 mg/kg, po by ELISA; format: functional, organism-based; set-up: dose 0.3 mg/kg; summary of the method: as §1
CYP3A4 (Homo sapiens) [6] = assay: Activity of human recombinant CYP3A4 assessed as ((3R,4S,5S,6R)-4-((2R,3R)-3-(((S)-3,3-dimethyloxiran-2-yl)methyl)-2-methyloxiran-2-yl)-5-methoxy-1-oxaspiro[2.5]octan-6-yl ((R)-1-amino-3-methyl-1-oxobutan-2-yl)carbamate) formation; conditions: recombinant enzyme
Liver microsome [7] = assay: Metabolic stability in rat liver microsomes assessed as retention time of ((3R,4S,5S,6R)-5-methoxy-4-((2R,3R)-2-methyl-3-(3-methylbut-2-en-1-yl)oxiran-2-yl)-1-oxaspiro[2.5]octan-6-yl ((R)-1-amino-3-hydroxy-3-methyl-1-oxobutan-2-yl)carbamate) at 5 mM by LC/MS analysis; format: ADME; conditions: 5000 µM; summary of the method: as §2
[8] = Metabolic stability in monkey liver microsomes assessed as retention time of ((3R,4S,5S,6R)-4-((2R,3R)-3-(((R)-3,3-dimethyloxiran-2-yl)methyl)-2-methyloxiran-2-yl)-5-methoxy-1-oxaspiro[2.5]octan-6-yl ((R)-1-amino-3-methyl-1-oxobutan-2-yl)carbamate) at 5 mM by LC/MS analysis; format: ADME, Macaca mulatta; conditions: rhesus monkey, 5000 µM; summary of the method: as §2
[9] = Apparent oral clearance in non-Hodgkin lymphoma patient at 15 mg, po alternate days for 21 days; format: ADME, organism-based; conditions: human, in vivo
Summary of the method: (§3)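 Oral PPI-2458 given every other day to lymphoma patients. Plasma sampled pre-dose and at 15 min, 30 min, 1, 2, 3, 4, 6, 8, 24 and 48 h after the first dose. Parent and metabolites were measured by LC-MS/MS after protein precipitation, evaporation and reconstitution. CL/F was computed only for parent and summed analytes. For metabolites, t1/2 is an apparent first-phase value.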

Rattus norvegicus [10] = assay: Inhibition of MetAP2 level in Sprague-Dawley rat whole blood assessed as free enzyme level at 0.3 mg/kg, po by ELISA; format: functional, organism-based; set-up: dose 0.3 mg/kg; summary of the method: as §1
CYP3A5 (Homo sapiens) [11] = assay: Ratio of Vmax to Km for human recombinant CYP3A5 assessed as ((3R,4S,5S,6R)-5-methoxy-4-((2R,3R)-2-methyl-3-(3-methylbut-2-en-1-yl)oxiran-2-yl)-1-oxaspiro[2.5]octan-6-yl ((R)-1-amino-3-hydroxy-3-methyl-1-oxobutan-2-yl)carbamate) formation; conditions: recombinant enzyme
CYP3A4 (Homo sapiens) [12] = assay: Activity of human recombinant CYP3A4 assessed as ((3R,4S,5S,6R)-4-((2R,3R)-3-(((S)-3,3-dimethyloxiran-2-yl)methyl)-2-methyloxiran-2-yl)-5-methoxy-1-oxaspiro[2.5]octan-6-yl ((R)-1-amino-3-methyl-1-oxobutan-2-yl)carbamate) formation per pmol of enzyme
Rattus norvegicus [13] = assay: Inhibition of MetAP2 level in Sprague-Dawley rat lung assessed as free enzyme level at 0.3 mg/kg, po by ELISA; format: functional, organism-based; set-up: dose 0.3 mg/kg; summary of the method: as §1
CYP3A5 (Homo sapiens) [14] = assay: Ratio of Vmax to Km for human recombinant CYP3A5 assessed as ((3R,4S,5S,6R)-4-((2R,3R)-3-(((S)-3,3-dimethyloxiran-2-yl)methyl)-2-methyloxiran-2-yl)-5-methoxy-1-oxaspiro[2.5]octan-6-yl ((R)-1-amino-3-methyl-1-oxobutan-2-yl)carbamate) formation; conditions: recombinant enzyme
[15] = AUC (0 to t hrs) in non-Hodgkin lymphoma patient at 15 mg, po alternate days for 21 days; format: ADME, organism-based; conditions: human, in vivo; summary of the method: as §3
CYP3A4 (Homo sapiens) [16] = assay: Activity of human recombinant CYP3A4 assessed as ((3R,4S,5S,6R)-4-((2R,3R)-3-(((R)-3,3-dimethyloxiran-2-yl)methyl)-2-methyloxiran-2-yl)-5-methoxy-1-oxaspiro[2.5]octan-6-yl ((R)-1-amino-3-methyl-1-oxobutan-2-yl)carbamate) formation; conditions: recombinant enzyme
CYP3A4 (Homo sapiens) [17] = assay: Activity of human recombinant CYP3A4 assessed as ((3R,4S,5S,6R)-5-methoxy-4-((2R,3R)-2-methyl-3-(3-methylbut-2-en-1-yl)oxiran-2-yl)-1-oxaspiro[2.5]octan-6-yl ((R)-1-amino-3-hydroxy-3-methyl-1-oxobutan-2-yl)carbamate) formation per pmol of enzyme
[18] = target: Methionine aminopeptidase 2 (Homo sapiens) (UniProt P50579); assay: Inhibition of human MetAP2 assessed as remaining enzyme activity after 8 hrs; set-up: concentration or dose not given beside the values
Sequence of Methionine aminopeptidase 2 (Homo sapiens) (P50579 2-478 limits assumed): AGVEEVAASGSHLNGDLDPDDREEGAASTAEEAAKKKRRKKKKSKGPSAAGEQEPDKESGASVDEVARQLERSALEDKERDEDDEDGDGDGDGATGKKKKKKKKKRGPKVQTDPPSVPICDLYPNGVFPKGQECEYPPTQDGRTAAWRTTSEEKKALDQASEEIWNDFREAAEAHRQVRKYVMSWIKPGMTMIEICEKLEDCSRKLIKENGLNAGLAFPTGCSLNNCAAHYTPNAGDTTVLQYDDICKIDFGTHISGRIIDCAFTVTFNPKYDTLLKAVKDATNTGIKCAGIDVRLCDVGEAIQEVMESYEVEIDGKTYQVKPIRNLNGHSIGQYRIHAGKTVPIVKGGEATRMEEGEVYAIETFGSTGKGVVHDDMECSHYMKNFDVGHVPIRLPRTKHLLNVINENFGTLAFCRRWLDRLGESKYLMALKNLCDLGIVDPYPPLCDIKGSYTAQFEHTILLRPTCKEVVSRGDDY
Summary of the method: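 The hMetAP2 assay follows the fraction of active enzyme remaining during an 8 h incubation with inhibitor, relative to an enzyme-only control.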

CYP3A4 (Homo sapiens) [19] = assay: Ratio of Vmax to Km for human recombinant CYP3A4 assessed as ((3R,4S,5S,6R)-4-((2R,3R)-3-((E)-4-hydroxy-3-methylbut-2-en-1-yl)-2-methyloxiran-2-yl)-5-methoxy-1-oxaspiro[2.5]octan-6-yl((R)-1-amino-3-methyl-1-oxobutan-2-yl)carbamate) formation; conditions: recombinant enzyme

Drug metabolism (Liver microsome [2]): metabolite_detected | Vmax (CYP3A5 (Homo sapiens) [3]): 2.86 pmol/min | Drug metabolism (Liver microsome [4]): metabolite_detected | Km (CYP3A4 (Homo sapiens) [6]): 15 µM | Drug metabolism (Liver microsome [7]): metabolite_detected | Drug metabolism [8]: metabolite_detected | CL/F [9]: 5880 mL/min | Vmax/Km (CYP3A5 (Homo sapiens) [11]): 0.09 µL/min | Vmax (CYP3A4 (Homo sapiens) [12]): 2.97 pmol/min | Vmax/Km (CYP3A5 (Homo sapiens) [14]): 0.09 µL/min | AUC(0-t) at 504 h [15]: 43.9 ng·h/mL | Km (CYP3A4 (Homo sapiens) [16]): 17 µM | Vmax (CYP3A4 (Homo sapiens) [17]): 0.51 pmol/min | Activity [18]: 2.8% | Vmax/Km (CYP3A4 (Homo sapiens) [19]): 0.09 µL/min
Compound: CO[C@@H]1[C@H](OC(=O)N[C@@H](C(N)=O)C(C)C)CC[C@]2(CO2)[C@H]1[C@@]1(C)O[C@@H]1CC=C(C)C [PPI-2458]
inhibition (Rattus norvegicus [1]): Active | inhibition (Rattus norvegicus [5]): Active | inhibition (Rattus norvegicus [10]): Active | inhibition (Rattus norvegicus [13]): Active
